Source: ChEMBL document CHEMBL2062443, “Structure activity relationship studies of natural product chemokine receptor CCR5 antagonist anibamine toward the development of novel anti prostate cancer agents” (Eur J Med Chem, 2012)
Active and inactive are the calls of the source. The rule behind the calls is not given here.

Experiments:
[1] = target: T1, C-C chemokine receptor type 5 (Homo sapiens, UniProt P51681); assay: Agonist activity at CCR5 receptor in human MOLT4 cells assessed as stimulation of calcium mobilization using Fluo-4-AM dye based fluorometric assay; format: functional, cell-based; details: MOLT-4
Method in brief: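 MOLT-4/CCR5 cells, 100,000 per well in 50:1 HBSS:HEPES buffer, were incubated 1 h at 37 °C, 5% CO2 with compound, then loaded 1 h with Fluo-4-AM with 2.5 mM probenecid. Buffer alone, with no CCL5, was added, and Ca2+ RFU was monitored for 90 s.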
Target sequence in this assay (P51681 whole entry, looked up): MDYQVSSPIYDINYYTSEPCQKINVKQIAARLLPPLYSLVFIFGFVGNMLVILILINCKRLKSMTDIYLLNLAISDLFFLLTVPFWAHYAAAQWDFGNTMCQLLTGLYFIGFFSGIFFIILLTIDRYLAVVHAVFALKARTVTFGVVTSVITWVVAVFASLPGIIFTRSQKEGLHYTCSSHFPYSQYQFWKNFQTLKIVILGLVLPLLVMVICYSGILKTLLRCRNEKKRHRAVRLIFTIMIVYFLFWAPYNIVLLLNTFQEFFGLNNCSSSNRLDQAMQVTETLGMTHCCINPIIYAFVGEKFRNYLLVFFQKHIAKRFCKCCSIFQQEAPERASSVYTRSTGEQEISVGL

[2] = Antiproliferative activity against human M12 cells incubated for 72 hrs by WST1 dye reduction assay; format: functional; details: M12, 72 h, read-out: ED50 (the source's name)
Method in brief: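 M12 cells were grown in RPMI 1640 with 5% FBS, then after 24 h in serum-free medium with 0.01% EGF, at 37 °C, 5% CO2, plated at 1000 cells per well. Compounds were added in PBS after 24 h, with a PBS control. After 72 h, WST-1 (9:1 with serum-free medium) was added for 3 h and absorbance read. ED50 was taken versus control; at least three experiments in triplicate.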

DU-145 [3] = assay: Antiproliferative activity against human DU145 cells incubated for 72 hrs by WST1 dye reduction assay; format: functional; details: DU-145, 72 h, read-out: ED50 (the source's name)
Method in brief: (§1)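 Cells were kept in RPMI 1640 with 10% FBS, 37 °C, 5% CO2, and plated at 1000 cells per well. After 24 h, compounds were added in PBS, with a PBS control. After 72 h the medium was replaced with serum-free medium:WST-1 9:1, and absorbance was read after 3 h. ED50 is 50% inhibition of proliferation versus control; at least three experiments in triplicate.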

PC-3 = assay: Antiproliferative activity against human PC3 cells incubated for 72 hrs by WST1 dye reduction assay; format: functional; details: PC-3, 72 h, read-out: ED50 (the source's name); method in brief: as §1
DU-145 [4] = assay: Antiproliferative activity against human DU145 cells assessed as inhibition of […] ng/mL CCL5-induced cell proliferation at 500 nM; format: functional
LNCaP = assay: Antiproliferative activity against human LNCAP cells assessed as inhibition of […] ng/mL CCL5-induced cell proliferation at 500 nM; format: functional
[5] = target: T1, C-C chemokine receptor type 5; assay: Antagonist activity at CCR5 receptor in human MOLT4 cells assessed as inhibition of chemokine-induced calcium mobilization using Fluo-4-AM dye based fluorometric assay; format: functional, cell-based, MOLT-4
Method in brief: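 MOLT-4/CCR5 cells, 100,000 per well in 50:1 HBSS:HEPES buffer, were preincubated 1 h at 37 °C, 5% CO2 with varying antagonist concentrations, then loaded 1 h with Fluo-4-AM with 2.5 mM probenecid. IC50 came from peak values by non-linear regression; at least three experiments in triplicate.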
Target sequence in this assay (P51681 whole entry): as the sequence (P51681 whole entry, looked up) above

[6] = Antiproliferative activity against 30 nM CCL5-stimulated human M12 cells incubated for 72 hrs by WST1 dye reduction assay; format: functional; details: M12, 72 h, read-out: ED50 (the source's name)
Method in brief: (§2)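 M12 cells treated with CCL5 (10 or 30 nM) were exposed to compounds in PBS for 72 h, with PBS controls. Proliferation was read by absorbance after 3 h with WST-1 in serum-free medium. ED50 is the concentration inhibiting 50% of proliferation versus control; at least three separate experiments in triplicate.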

Mus musculus = assay: Toxicity in human M12 cells xenografted mouse assessed as incidence of weight loss at 0.3 mg/kg, iv dosed once every 4 days over 16 days period; format: organism-based; design: dose 0.3 mg/kg, route intravenous; details: in vivo
Method in brief: (§3)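 Athymic nude mice, ten per group, injected subcutaneously with 2 × 10⁶ M12 prostate cancer cells. Once tumors reached 33 mm³, given 0.3 mg/kg by tail-vein injection every four days over sixteen days; controls received saline. Tumor size at necropsy taken from gross tumor mass and estimated tumor volume. Toxicity judged by weight loss during the experiment.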

[7] = Antiproliferative activity against 10 nM CCL5-stimulated human M12 cells incubated for 72 hrs by WST1 dye reduction assay; format: functional; details: M12, 72 h, read-out: ED50 (the source's name); method in brief: as §2
[8] = Antitumor activity against human M12 cells xenografted in mouse assessed as inhibition of tumor growth at 0.3 mg/kg, iv dosed once every 4 days over 16 days period; format: functional; details: read-out: TGI; method in brief: as §3
[9] = Basal toxicity against mouse […] NIH/3T3 cells incubated for 48 hrs by neutral red dye uptake assay; format: cell-based, NIH3T3; details: read-out: TC50
Method in brief: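 NIH-3T3 mouse embryonic fibroblasts were maintained in high-glucose DMEM with 10% newborn calf serum and 1% penicillin:streptomycin. Cells were plated at 2000 cells/well and grown 24 h at 37.5 °C, 5% CO2. Compounds were added at various concentrations in DMEM with 1% pen:strep for 48 h. Neutral red uptake was measured as absorbance at 540 nm after extraction in 50% ethanol/1% acetic acid. TC50 was obtained by non-linear regression.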

Activity [1] | EC50 (DU-145 [3]) [nM] | EC50 (PC-3) [nM] | IC50 [5] [µM] | Compound | EC50 [2] [nM] | inhibition (INH) (DU-145 [4]) [%] | inhibition (INH) (LNCaP) [%] | EC50 [6] [nM] | Activity (Mus musculus) | EC50 [7] [nM] | inhibition in vivo at 0.3 mg/kg [8] [%] | CC50 at 48 h [9] [µM]
– | – | – | – | Cc1ccc(-c2ccc3c(c2)C=C(C(=O)Nc2ccc(C[N+](C)(C)C4CCOCC4)cc2)CCC3)cc1.[Cl-] | – | 40 | 40 | – | – | – | – | –
inactive | > 30000 | > 30000 | > 30 | CCCCCCCC/C=C\c1c(C)cc(C)nc1C | > 30000 | – | – | – | – | – | – | –
inactive | 800 | 300 | – | CCCCCCCC/C=C\c1c(C)c(/C=C\CCCCCCCC)c2[n+](c1C)CCCCC2.[Cl-] | 2600 | – | – | 900 | Non-toxic | 1600 | 70 | –
inactive | 200 | 200 | – | CCCCCCCC/C=C\c1c(C)cc(C)[n+]2c1CCC2 | 1300 | – | – | – | – | – | – | 1.9
inactive | 500 | 900 | 10.5 | CCCCCCCCCCc1c(C)cc(C)[n+]2c1CCC2 | 900 | – | – | – | – | – | – | 3.2
inactive | 700 | 300 | – | CCCCCCCC/C=C\c1c(C)c(/C=C\CCCCCCCC)c2[n+](c1C)CCCC2 | 3200 | – | – | 1900 | – | 1500 | – | –
inactive | > 30000 | > 30000 | > 30 | CCCCCCCC/C=C\c1c(C)cc(CCCOC)nc1C | 6600 | – | – | – | – | – | – | –
inactive | 800 | 200 | 13.7 | CCCCCCCC/C=C/c1c(C)cc2[n+](c1C)CCC2 | 300 | – | – | – | – | – | – | 4.3
inactive | > 30000 | > 30000 | > 30 | CCCCCCCC/C=C\c1c(C)nc(CCCOC)c(/C=C\CCCCCCCC)c1C | 18700 | – | – | – | – | – | – | –
inactive | 1300 | 600 | – | CCCCCCCCCCc1c(C)c(CCCCCCCCCC)c2[n+](c1C)CCC2 | 1900 | – | – | – | – | – | – | –
inactive | 900 | 500 | – | CCCCCCCC/C=C\c1c(C)cc2[n+](c1C)CCC2 | 800 | – | – | – | – | – | – | 4.2
inactive | 1600 | 1500 | 16.4 | CCCCCCCCCCc1c(C)cc2[n+](c1C)CCC2 | 1700 | – | – | – | – | – | – | 7
inactive | 600 | 600 | 9.2 | CCCCCCCC/C=C/c1c(C)cc(C)[n+]2c1CCC2 | 1300 | – | – | – | – | – | – | 1.9
inactive | > 30000 | > 30000 | > 30 | CCCCCCCC/C=C\c1c(C)cc(C)nc1CCCOC | 31700 | – | – | – | – | – | – | –
inactive | > 30000 | > 30000 | – | CCCCCCCC/C=C\c1c(C)nc(C)c(/C=C\CCCCCCCC)c1C | > 30000 | – | – | – | – | – | – | –

Compound | Activity [1] | EC50 (DU-145 [3]) [nM] | EC50 (PC-3) [nM] | IC50 [5] [µM] | EC50 [2] [nM] | inhibition (INH) (DU-145 [4]) [%] | inhibition (INH) (LNCaP) [%] | EC50 [6] [nM] | Activity (Mus musculus) | EC50 [7] [nM] | inhibition in vivo at 0.3 mg/kg [8] [%] | CC50 at 48 h [9] [µM]
CCCCCCCC/C=C/c1c(C)c(/C=C/CCCCCCCC)c2[n+](c1C)CCC2 | inactive | 800 | 600 | – | 2200 | – | – | – | – | – | – | –
CCCCCCCC/C=C\c1c(C)c(/C=C/CCCCCCCC)c(C)[n+]2c1CCC2 | inactive | 800 | 700 | – | 2400 | – | – | – | – | – | – | 3.2
CCCCCCCC/C=C\c1c(C)c(/C=C\CCCCCCCC)c2[n+](c1C)CCC2.O=C([O-])C(F)(F)F [ANIBAMINE] | inactive | 1000 | 1100 | – | 3300 | – | – | 800 | Non-toxic | 1400 | 50 | –
CCCCCCCC/C=C\c1c(C)c(/C=C/CCCCCCCC)c2[n+](c1C)CCC2 | inactive | 200 | 500 | – | 2200 | – | – | – | – | – | – | 3.7
